IC50 and inhibition data for 20 compounds are collected here from PubChem BioAssay AID602223 (Southern Research Specialized Biocontainment Screening …, 2012).

A word on the IC50: it is the concentration that gives 50% inhibition.

Inconclusive results are not listed. The source made the active and inactive calls.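 Rule for the calls: active = inhibition of 30% or more at any tested concentration; inactive = the rest, inconclusive results apart.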

One experiment addresses M1-family alanyl aminopeptidase (Plasmodium falciparum 3D7). Put plainly: PfM1AAP enzyme inhibition, dose response, selectivity assay for PfM17LAP inhibitor project, biochemical, QFRET, H-Leu-NHMec substrate, set 2 (AID 602223). The following applies: recombinant PfM1AAP, H-Leu-NHMec fluorogenic cleavage. In a few lines:
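Material: purified recombinant P. falciparum M1 aminopeptidase; Medium: Tris buffer, pH 7.5, containing CoCl2; Also added: fluorogenic NHMec-releasing peptide substrate, 0.1 mM final; Incubation: 90 min enzyme reaction at room temperature; Detection: fluorescence of liberated NHMec, excitation 370 nm, emission 460 nm; Read-out: IC50 from dose-response curve fit, top and bottom fixed.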
In the case of `COc1ccc(CCCC(=O)NO)cc1`, the IC50 is 95.8 µM.
The same measure, in the same setting: the result for `O=C(Cc1ccc(OCc2ccccc2)cc1)NO` reads 2.89 µM; that for `CCCCOc1ccc(C(=O)NO)cc1`, 99.1 µM.
Still for that read-out and setting: the same measure for `CC(C)COc1ccc(CC(=O)NO)cc1`: 23.2 µM; for `O=C(Cc1ccc2c(c1)CCCC2)NO`: 1.41 µM; for `Cc1ccc(CC(=O)NO)cc1`: 5.77 µM.
The same measure, in the same setting: the result for `CCCCOc1ccc(CC(=O)NO)cc1` reads 14 µM.
For the compound `CCCCCCCCCC(=O)NO`, the IC50 is 13.3 µM.
For `O=C(Cc1ccc(Oc2ccccc2)cc1)NO`, the IC50 is 5.45 µM.
Same read-out and setting: the same measure for `CCOc1ccc(CC(=O)NO)cc1`: 7 µM; for `COc1ccc(CC(=O)NO)cc1`: 4.58 µM; for `CCCCc1ccc(CC(=O)NO)cc1`: 2.57 µM.

Still in this experiment, the particulars now being: recombinant PfM1AAP, H-Leu-NHMec fluorogenic cleavage; at 100 µM (top of the series).
On to `CCCCOc1ccc(CC(=O)O)cc1`, for which the inhibition result is “inactive”.
For the compound `CCCOc1ccc(CC(=O)OC)cc1`, the inhibition result was “inactive”.
Same read-out and setting: the same measure for `COC(=O)Cc1ccc(OCCN(C)C)cc1`: “inactive”; for `CC(C)(C(=O)NO)c1ccccc1`: “inactive”; for `CCCCOc1ccc(CC(=O)N(C)O)cc1`: “inactive”.
Same read-out and setting: the same measure for `CN(O)C(=O)Cc1ccc(OCc2ccccc2)cc1`: “inactive”.
Consider `CCCCOc1ccc(CNc2c(N(O)Cc3ccccc3)c(=O)c2=O)cc1`, for which the inhibition result was “inactive”.
Same read-out and setting: the result for `CCCCOc1ccc(CNc2c(N(C)O)c(=O)c2=O)cc1` reads “inactive”.
